Values after ≈ are worked out from the molar mass of the structure shown.
Assays:
Assay type in all cases: functional
[1] = In vitro antifungal activity against 6 filamentous fungi
How it was run: (§1)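 Agar dilution on Kimmig's agar with 0.5% glycerol, using ATCC strains or clinical isolates. Drug stocks were 800 μg/mL in 50% ethanol, tested as 2-fold dilutions from 80 to 0.03 μg/mL. Inocula were 10⁵ cfu/mL. […] Geometric means took >80 as 160 and ≤0.03 as 0.03.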

[2] = In vitro for antifungal activity against 10 yeasts; how it was run: as §1
Candida albicans [3] = test: In vivo antifungal activity against murine candidosis model after peroral administration with 1 mg/kg at various time intervals. (percent protection for 100% mortality with fluconazole-treated group.); details: route oral
How it was run: (§2)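 Groups of 10 male mice were infected iv with 0.2 mL of C. albicans at 2 to 8×10^7 cfu/mL. Drug was given orally as a suspension in 1% Tween + 0.2% carboxymethylcellulose at 1, 4 and 24 h post-infection; controls got vehicle only. Survival was scored on days 3, 5, 7 and 9. Read-out was % survival on the day all untreated controls died, or on the day all mice given fluconazole at the same dose died.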

Candida albicans [4] = test: In vivo antifungal activity against murine candidosis model after peroral administration with 1 mg/kg at various time intervals. (percent protection for 100% mortality with untreated group); details: route oral; how it was run: as §2
Candida albicans [5] = test: In vivo antifungal activity against murine candidosis model after peroral administration with 0.5 mg/kg at various time intervals. (percent protection for 100% mortality with fluconazole-treated group.); details: route oral; how it was run: as §2
Candida albicans [6] = test: In vivo antifungal activity against murine candidosis model after peroral administration with 0.5 mg/kg at various time intervals. (percent protection for 100% mortality with untreated group); details: route oral; how it was run: as §2

| SMILES | MIC ([1]; read-out: MIC) | MIC ([2]; read-out: MIC) | Protection (Candida albicans [3]) | Protection (Candida albicans [4]) | Protection (Candida albicans [5]) | Protection (Candida albicans [6]) | MIC [1] | MIC [2] |
| --- | --- | --- | --- | --- | --- | --- | --- | --- |
| C[C@@H](n1cnc2cc(N)c(F)cc2c1=O)[C@](O)(Cn1cncn1)c1ccc(F)cc1F | 50 µg/mL (≈ 116 µM) | 8.7 µg/mL (≈ 20.2 µM) |  |  |  |  |  |  |
| C[C@@H](n1cnc2cccc(F)c2c1=O)[C@](O)(Cn1cncn1)c1ccc(F)cc1F | 57 µg/mL (≈ 137 µM) | 4.3 µg/mL (≈ 10.4 µM) | 0% | 0% |  |  |  |  |
| C[C@@H](n1cnc2cc(-n3ncnn3)ccc2c1=O)[C@](O)(Cn1cncn1)c1ccc(F)cc1F | 57 µg/mL (≈ 122 µM) | 1.5 µg/mL (≈ 3.22 µM) |  |  |  |  |  |  |
| C[C@@H](n1cnc2cc(OCC(F)F)ccc2c1=O)[C@](O)(Cn1cncn1)c1ccc(F)cc1F | 25 µg/mL (≈ 52.4 µM) | 1.4 µg/mL (≈ 2.93 µM) |  |  | 0% | 100% |  |  |
| C[C@@H](n1cnc2cc(OCC(F)(F)C(F)F)ccc2c1=O)[C@](O)(Cn1cncn1)c1ccc(F)cc1F | 18 µg/mL (≈ 34.1 µM) | 0.4 µg/mL (≈ 0.758 µM) |  |  | 100% | 100% |  |  |
| C[C@@H](n1cnc2ccccc2c1=O)[C@](O)(Cn1cncn1)c1ccc(F)cc1F | 8.9 µg/mL (≈ 22.4 µM) | 1.2 µg/mL (≈ 3.02 µM) | 0% | 10% |  |  |  |  |
| CSc1ccc2c(=O)n([C@H](C)[C@](O)(Cn3cncn3)c3ccc(F)cc3F)cnc2c1 | 3.8 µg/mL (≈ 8.57 µM) | 0.5 µg/mL (≈ 1.13 µM) |  |  | 40% | 100% |  |  |
| C[C@@H](n1cnc2cc(N3CCN(c4ccc(Cl)cc4)CC3)ccc2c1=O)[C@](O)(Cn1cncn1)c1ccc(F)cc1F | 2.8 µg/mL (≈ 4.73 µM) | 0.2 µg/mL (≈ 0.338 µM) |  |  | 0% | 60% |  |  |
| C[C@@H](n1cnc2cc(OCCF)ccc2c1=O)[C@](O)(Cn1cncn1)c1ccc(F)cc1F | 28 µg/mL (≈ 60.9 µM) | 1.4 µg/mL (≈ 3.05 µM) |  |  | 0% | 0% |  |  |
| Cc1cc(Br)c2ncn([C@H](C)[C@](O)(Cn3cncn3)c3ccc(F)cc3F)c(=O)c2c1 | > 80 µg/mL | 2.1 µg/mL (≈ 4.28 µM) | 0% | 0% |  |  |  |  |
| Cc1cccc2c(=O)n([C@H](C)[C@](O)(Cn3cncn3)c3ccc(F)cc3F)cnc12 | 80 µg/mL (≈ 194 µM) | 2.3 µg/mL (≈ 5.59 µM) | 0% | 10% |  |  |  |  |
| Cc1cc(C)c2ncn([C@H](C)[C@](O)(Cn3cncn3)c3ccc(F)cc3F)c(=O)c2c1 | > 80 µg/mL | 3.8 µg/mL (≈ 8.93 µM) | 0% | 0% |  |  |  |  |
| CC[C@H]([C@H](C)O)n1ncn(-c2ccc(N3CCN(c4ccc5c(=O)n([C@H](C)[C@](O)(Cn6cncn6)c6ccc(F)cc6F)cnc5c4)CC3)cc2)c1=O | > 80 µg/mL | 32 µg/mL (≈ 44 µM) |  |  |  |  |  |  |
| C[C@@H](n1cnc2c(Cl)cc(Cl)cc2c1=O)[C@](O)(Cn1cncn1)c1ccc(F)cc1F | > 80 µg/mL | 1.7 µg/mL (≈ 3.65 µM) | 0% | 100% |  |  |  |  |
| C[C@@H](n1cnc2c(Br)cc(Br)cc2c1=O)[C@](O)(Cn1cncn1)c1ccc(F)cc1F | > 80 µg/mL | 2.6 µg/mL (≈ 4.68 µM) | 0% | 10% |  |  |  |  |
| Cc1ccc2ncn([C@H](C)[C@](O)(Cn3cncn3)c3ccc(F)cc3F)c(=O)c2c1 | 45 µg/mL (≈ 109 µM) | 1.4 µg/mL (≈ 3.4 µM) | 0% | 40% |  |  |  |  |
| C[C@@H](n1cnc2cc(S(=O)(=O)c3ccccc3)ccc2c1=O)[C@](O)(Cn1cncn1)c1ccc(F)cc1F | 8.7 µg/mL (≈ 16.2 µM) | 1.2 µg/mL (≈ 2.23 µM) |  |  | 0% | 0% |  |  |
| C[C@@H](n1cnc2ccc(Cl)cc2c1=O)[C@](O)(Cn1cncn1)c1ccc(F)cc1F | 50 µg/mL (≈ 116 µM) | 1 µg/mL (≈ 2.32 µM) | 0% | 40% |  |  |  |  |
| C[C@@H](n1cnc2cc3ccccc3cc2c1=O)[C@](O)(Cn1cncn1)c1ccc(F)cc1F | 45 µg/mL (≈ 101 µM) | 0.4 µg/mL (≈ 0.894 µM) | 0% | 30% |  |  |  |  |
| C[C@@H](n1cnc2cc(N3CCN(c4ccc([N+](=O)[O-])cc4)CC3)ccc2c1=O)[C@](O)(Cn1cncn1)c1ccc(F)cc1F | > 80 µg/mL | 7.9 µg/mL (≈ 13.1 µM) |  |  |  |  |  |  |
| C[C@@H](n1cnc2cc(N3CCOC3=O)ccc2c1=O)[C@](O)(Cn1cncn1)c1ccc(F)cc1F | 80 µg/mL (≈ 166 µM) | 8.7 µg/mL (≈ 18 µM) |  |  |  |  |  |  |
| C[C@@H](n1cnc2cc(S(C)(=O)=O)ccc2c1=O)[C@](O)(Cn1cncn1)c1ccc(F)cc1F | > 80 µg/mL | 11 µg/mL (≈ 23.1 µM) |  |  | 80% | 100% |  |  |
| C[C@@H](n1cnc2cc(NC(=O)C(F)(F)F)c(F)cc2c1=O)[C@](O)(Cn1cncn1)c1ccc(F)cc1F | 80 µg/mL (≈ 152 µM) | 8.1 µg/mL (≈ 15.4 µM) |  |  |  |  |  |  |
| C[C@@H](n1cnc2cc(Cl)ccc2c1=O)[C@](O)(Cn1cncn1)c1ccc(F)cc1F (stereo in doubt; 75) [ALBACONAZOLE] |  |  |  |  |  |  | 33 µg/mL (≈ 76.4 µM) | 1 µg/mL (≈ 2.32 µM) |

From ChEMBL document CHEMBL1131232, “New azole antifungals. 3. Synthesis and antifungal activity of 3-substituted-4(3H)-quinazolinones” (J Med Chem, 1998)
